MEKK2mut PB1 HTS: signal of MEK5 binding to mutant human MEKK2 PB1 domain; bead flow cytometry, Alexa488-MEK5 binding to MEKK2 mutant; percent response, % at 10 µM; actives 0.35% (n = 290,000); in the data active means percent response above about 24%, passing the limit was not always enough
Rce1 inh: blocks yeast Ras-converting enzyme. Q03530. yeast membranes, quenched prenylated peptide cleavage fluorescence. calls only. actives 0.27% (n = 290,000). AID 2563;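 active means fall in fluorescence gain of 50% or more versus controls, with final raw signal at or below 3038400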;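 further: plate controls were neutral control wells for no effect and wells lacking membranes for full effect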
Target sequence (Q03530 whole entry, looked up): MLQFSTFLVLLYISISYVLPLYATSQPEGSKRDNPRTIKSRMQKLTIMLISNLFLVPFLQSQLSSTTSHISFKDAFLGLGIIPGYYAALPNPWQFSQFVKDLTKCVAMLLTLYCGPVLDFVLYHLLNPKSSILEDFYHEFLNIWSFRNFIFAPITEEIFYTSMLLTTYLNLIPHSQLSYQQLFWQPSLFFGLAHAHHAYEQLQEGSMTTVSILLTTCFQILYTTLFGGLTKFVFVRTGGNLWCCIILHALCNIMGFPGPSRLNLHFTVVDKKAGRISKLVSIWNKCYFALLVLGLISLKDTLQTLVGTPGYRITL
T cell modulator: modulates CD8 T cell binding to vesicles. response (vesicle binding), % at 7 µM. 2C CD8+ T cell-vesicle binding, flow cytometry; hits give low values. actives 0.068% (n = 330,000);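 active means response, share of CD8 T cells binding vesicles, and their 90th percentile fluorescence all below set limits, cut at about 80% in these data, passing the limit was not always enough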;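 further: values below 100% mean blocked vesicle binding to the CD8+ T cells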
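material = purified 2C TCR transgenic mouse naive CD8+ T cells | controls = Unloaded micro-vesicles (low), QL9 vesicles with 0.7% DMSO (high) | detection = cytometric PE anti-B7-1 and Alexa647 anti-CD8 signals after 1% paraformaldehyde fixation | incubation = binding step 1.5 h, 37 °C, antibody labelling 20 min, ice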
MEKK2 WT-MEK5: raises or lowers MEK5 binding to wildtype human MEKK2 PB1 domain; AID 1531; Q9Y2U5; binding response (% of control), % at 10 µM; bead flow cytometry, Alexa488-MEK5 binding to MEKK2 WT; actives lie on both sides; actives 1.1% (n = 290,000); in the data active means binding response below about 67% or above about 130%
UCH37 inh: inhibitors of human deubiquitinating enzyme UCH37; Q9Y5K5; purified proteasome/UCH37, Ub-AMC cleavage fluorescence; inhibition, % (no concentration beside the values); actives 0.33% (n = 330,000); AID 588478;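 active means mean inhibition over replicate wells above about 20%, limit read from the data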;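 further: 0% = compound-free wells with enzyme and 100% = wells lacking proteasome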
Target sequence (Q9Y5K5 whole entry, looked up): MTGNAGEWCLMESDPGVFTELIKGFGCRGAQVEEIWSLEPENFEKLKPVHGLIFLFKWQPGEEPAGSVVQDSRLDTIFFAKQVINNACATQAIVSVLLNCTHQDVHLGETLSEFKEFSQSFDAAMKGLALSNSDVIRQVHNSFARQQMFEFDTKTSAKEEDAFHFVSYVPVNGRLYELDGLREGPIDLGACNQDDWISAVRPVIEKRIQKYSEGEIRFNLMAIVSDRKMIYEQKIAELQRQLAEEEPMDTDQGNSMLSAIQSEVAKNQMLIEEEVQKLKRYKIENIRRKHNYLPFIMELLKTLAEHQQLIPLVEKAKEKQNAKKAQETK
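Signal – fluorescence, ex 355 nm, em 460 nm · System – Proteasome-bound UCH37 · Input – 0.15 nM proteasome as dispensed · Timing – 30 min preincubation with enzyme, 25 min cleavage at room temperature · Read-out basis – percent inhibition of cleavage signal versus uninhibited and no-proteasome wells · Medium – Tris-HCl pH 7.4 with ATP-MgCl2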
MEKK3 PB1 HTS: MEKK3-MEK5 PB1 interaction, increase or decrease. Q99759. bead-based flow cytometry, Alexa488-MEK5 binding to MEKK3; actives lie on both sides; 0 = blocked by unlabeled MEK5, 100 = vehicle. binding response (% of control), % at 10 µM. AID 1529. actives 1.4% (n = 290,000);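 active means binding response more than 3 SD above or below the average of its plate-row segment, actives on both sides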;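 further: Alexa488 bead fluorescence after subtracting the streptavidin-only scavenger bead signal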
MEKK2wt confirm: raises or lowers MEK5 binding to wildtype human MEKK2, retest. actives 2.4% (n = 5,900). binding response (% of control), % at 10 µM. AID 1892. shares compounds with MEKK3 PB1 HTS. bead flow cytometry, Alexa488-MEK5 binding to MEKK2 WT; actives lie on both sides; in the data active means binding response below about 16% or above about 210%; inactive means in between
MEKK2mut-MEK5: signal of MEK5 binding to mutant human MEKK2, retest. shares compounds with MEKK3 PB1 HTS. bead flow cytometry, Alexa488-MEK5 binding to MEKK2 mutant. percent response, % at 10 µM. actives 2% (n = 5,900). AID 1893; in the data active means percent response mostly above about 71%, no sharp cut-off; inactive means mostly below about 38%;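 further: higher means compound restores mutant binding toward wildtype level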
MEKK3 confirm: confirmation of inhibitors of MEK5 binding to human MEKK3; shares compounds with MEKK3 PB1 HTS; binding response (% of control), % at 10 µM; actives 1.8% (n = 5,900); bead flow cytometry, Alexa488-MEK5 binding to MEKK3; hits give low values;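 active means binding response below 72% of control, or above a set upper limit, though filed actives all read lower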;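 further: 100% = DMSO only wells and 0% = binding blocked by excess unlabeled MEK5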
Starred values were filed as active, the others as inactive; i = inactive; ? = inconclusive; nt = no result given; [ ] = dose if it differs, or a comment. Compounds with a hit are over-represented: about 2.5% of the library has one in this group of screens.

SMILES	MEKK2mut PB1 HTS	Rce1 inh	T cell modulator	MEKK2 WT-MEK5	UCH37 inh	MEKK3 PB1 HTS	MEKK2wt confirm	MEKK2mut-MEK5	MEKK3 confirm
COC(=O)N/N=C/c1cc(Cl)c(OCc2ccc(F)cc2)c(OC)c1	0.0	i	177.0	105.0	nt	128.0*	106.0	3.0	102.0
CC1CC(C)CN(C(=O)CN2CCN(Cc3ccc(Cl)cc3)C2=O)C1 (stereo not given)	6.0	i	682.3	122.0	-2.0	128.0*	103.0	1.0	98.0
Cc1ccc(NC(NC(=O)c2ccccc2[N+](=O)[O-])C(Cl)(Cl)Cl)cc1 (stereo not given)	0.0	i	184.7	109.0	0.0	133.0*	98.0	3.0	99.0
COc1ccc(-n2c(C)cc(-c3csc(N)n3)c2C)cc1	2.0	i	256.6	98.0	4.9	128.0*	106.0	4.0	98.0
CN(C)C(=NS(=O)(=O)c1ccccc1)c1ccc(F)cc1	nt	nt	nt	nt	3.3	nt	nt	nt	nt
CCOc1cc(C=NOC(C)=O)ccc1OCc1ccccc1	nt	nt	nt	nt	8.6	nt	nt	nt	nt
O=C1CC(N2CCC(c3nc4ccccc4[nH]3)CC2)C(=O)N1Cc1ccccc1 (stereo not given)	1.0	i	260.0	103.0	0.7	107.0	nt	nt	nt
O=C(CNc1ccccc1)NN=Cc1cc([N+](=O)[O-])ccc1N1CCCC1	nt	nt	nt	nt	0.7	nt	nt	nt	nt
Cc1c(N2C(=O)CSC2=NN=Cc2ccc(Br)cc2)c(=O)n(-c2ccccc2)n1C	nt	nt	nt	nt	-2.2	nt	nt	nt	nt
OCC1(CCOc2ccccc2)CCN(CC2=Cc3cc(Cl)ccc3OC2)CC1	7.0	i	408.7	153.0*	2.1	109.0	137.0	15.0	107.0
CC(Cn1nnc2ccccc21)=NNC(=O)c1ccc(Br)cc1	nt	nt	nt	nt	0.5	nt	nt	nt	nt
O=c1cc(-c2ccc3c(c2)OCCO3)oc2ccc(Cl)cc12	0.0	i	280.1	104.0	-41.9	137.0*	96.0	1.0	100.0
COc1cc(OC)c(OC)cc1C=NNC(=O)c1ccc(CSc2nc(C)cc(C)n2)cc1	nt	nt	nt	nt	-157.1	nt	nt	nt	nt
Cc1cc(C=NNC(N)=O)c(C)n1C1CCCCC1	nt	nt	nt	nt	1.4	nt	nt	nt	nt
CCOC(=O)Cn1cc(C(=O)C2CC2)c2ccccc21	-16.0	i	229.0	2.0*[inhibitor]	1.6	2.0*[inhibitor]	106.0	2.0	101.0
C=CCOc1ccccc1CNCCc1ccc(S(N)(=O)=O)cc1	-55.0	i	279.4	109.0	5.8	88.0	nt	nt	nt
O=C(COc1ccc(Br)cc1)Nc1cc(S(=O)(=O)N2CCCCC2)ccc1N1CCCCC1	0.0	i	311.6	106.0	0.2	139.0*	101.0	-1.0	101.0
O=C(NN=C/C(Br)=C/c1ccccc1)c1n[nH]c2c1CCC2	nt	nt	nt	nt	7.1	nt	nt	nt	nt
Cc1ccc(N=C2NC(=O)S/C2=C\c2ccco2)cc1	1.0	i	i	100.0	3.5	100.0	nt	nt	nt
CCOC(=O)Cc1csc(NC(=O)COc2ccc(N(C)S(=O)(=O)c3ccc(C)cc3)cc2)n1	9.0	i	263.3	116.0	4.5	128.0*	104.0	3.0	107.0
CCc1ccc(N(C(=O)c2snc(C(N)=O)c2N)C(C(=O)NC2CCCC2)c2ccco2)cc1 (stereo not given)	-1.0	i	467.2	95.0	-18.0	101.0	nt	nt	nt
C=CCOc1cccc(C=NNC(=O)C(=O)NCc2ccco2)c1	nt	nt	nt	nt	1.9	nt	nt	nt	nt
COc1ccc(S(N)(=O)=O)cc1C(=O)NCCCN1CCN(c2cccc(Cl)c2)CC1	nt	i	350.0	nt	-0.3	nt	nt	nt	nt
CCOC(=O)/C(=C\C=C1/Sc2ccccc2N1CC)C(C)=O	-5.0	i	728.1	68.0	14.9	80.0	nt	nt	nt
O=C(NC(C(=O)NN=Cc1c2ccccc2cc2ccccc12)c1n[nH]c(=O)c2ccccc12)c1ccccc1 (stereo not given)	nt	nt	nt	nt	2.9	nt	nt	nt	nt
SMILES	MEKK2mut PB1 HTS	Rce1 inh	T cell modulator	MEKK2 WT-MEK5	UCH37 inh	MEKK3 PB1 HTS	MEKK2wt confirm	MEKK2mut-MEK5	MEKK3 confirm
COc1ccc(Cn2c(/C=C/c3ccccc3)nc3ccccc32)cc1	5.0	?	264.2	119.0	i	108.0	nt	nt	nt
CC(CC(=O)Nc1ccccn1)=NNC(=O)c1ccc([N+](=O)[O-])cc1Cl	nt	nt	nt	nt	4.3	nt	nt	nt	nt
CCOc1ccc(C(c2c(NC(=O)c3ccccc3)sc(C)c2C)N2CCN(C)CC2)cc1 (stereo not given)	19.0	i	99.6	129.0	-7.1	99.0	nt	nt	nt
Cc1ccc(-c2oc3ncnc(N)c3c2-c2ccc(C)cc2)cc1	-8.0	i	332.1	97.0	-134.6	97.0	nt	nt	nt
CCOC(=O)c1c(C)[nH]c(=S)c(C#N)c1-c1ccc(Cl)cc1	-2.0	i	476.9	96.0	1.3	95.0	nt	nt	nt
Cc1nc2cc(-c3ccc(Cl)cc3)nn2c(NCCN(C)C)c1C	29.0	i	677.8	148.0*	-20.2	113.0	132.0	18.0	110.0
CNC(=O)c1c(NC(=O)c2cccc(C)c2)sc2c1CCC2	0.0	i	209.3	105.0	-37.0	101.0	nt	nt	nt
COc1ccc(-c2nnc(SCc3csc(N)n3)n2C)cc1	7.0	i	325.5	106.0	1.8	105.0	nt	nt	nt
Cc1c(Cl)c([N+](=O)[O-])nn1Cc1ccc(C(=O)NN=Cc2cccc(Br)c2)o1	nt	nt	nt	nt	4.5	nt	nt	nt	nt
COc1ccccc1CNC(=O)CSc1nnc2c(Cl)cc(C(F)(F)F)cn12	1.0	i	467.4	109.0	-1.6	137.0*	109.0	5.0	109.0
COc1cccc(NC(=O)N2CCCC2C(=O)NCc2ccccc2)c1 (stereo not given)	-16.0	i	308.7	55.0*[inhibitor]	0.7	63.0*[inhibitor]	93.0	-5.0	97.0
O=[N+]([O-])c1ccc(O)c(C=Nc2ccc3oc(Cc4ccc(Cl)cc4)nc3c2)c1	174.0*	i	913.1	106.0	nt	134.0*	93.0	-4.0	104.0
CCN(CC)CCNc1nc2cc(OC)c(OC)cc2c2nc(-c3ccccc3)nn12	10.0	i	944.7	143.0*	-110.5	108.0	111.0	3.0	95.0
COc1ccc(N2CCN(C(=O)NC3CCCCC3)CC2)cc1	-2.0	i	269.4	99.0	2.4	77.0*[inhibitor]	104.0	1.0	102.0
COc1ccc(CCNCc2cc(C)n(-c3ccc(OC)cc3)c2C)cc1	61.0*	i	69.7	184.0*	nt	97.0	148.0	22.0	99.0
COc1cc2nc(N3CCN(C(=O)c4ccco4)CC3)nc(N)c2cc1OC	6.0	?	198.5	104.0	-56.6	112.0	nt	nt	nt
CC(C)(C)c1ccc(C=NN2CCN(c3ccccn3)CC2)cc1	nt	nt	nt	nt	6.2	nt	nt	nt	nt
Cc1ccc(C)c(N2CCN(C(=O)c3cc(S(=O)(=O)N4CCCC4)cn3C)CC2)c1	-32.0	i	0.0	0.0*[inhibitor]	0.9	2.0*[inhibitor]	101.0	3.0	101.0
O=C(NN=Cc1cccc(Cl)c1)C(c1ccncc1)N1CCOCC1 (stereo not given)	nt	nt	nt	nt	4.4	nt	nt	nt	nt

Source: PubChem BioAssay
